# Experiments:
# [1] = target: T1, Tyrosine-protein phosphatase non-receptor type 1 (Homo sapiens, UniProt P18031); assay: In vitro inhibitory activity against recombinant human protein-tyrosine phosphatase 1B (PTP1B) using fluorescein diphosphate (FDP) as a substrate
# T1 sequence (P18031 whole entry): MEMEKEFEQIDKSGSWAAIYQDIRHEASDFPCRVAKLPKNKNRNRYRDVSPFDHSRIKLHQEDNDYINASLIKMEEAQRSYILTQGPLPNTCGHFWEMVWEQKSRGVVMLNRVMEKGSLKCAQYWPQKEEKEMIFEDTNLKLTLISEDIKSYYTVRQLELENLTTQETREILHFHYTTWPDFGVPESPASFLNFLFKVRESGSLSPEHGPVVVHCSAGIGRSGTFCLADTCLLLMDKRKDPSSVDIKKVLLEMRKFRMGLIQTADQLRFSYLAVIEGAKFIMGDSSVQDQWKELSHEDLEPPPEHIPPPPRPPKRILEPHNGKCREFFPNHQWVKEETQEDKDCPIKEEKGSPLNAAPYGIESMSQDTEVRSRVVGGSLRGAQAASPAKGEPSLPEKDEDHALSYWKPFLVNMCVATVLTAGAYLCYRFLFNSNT
# How it was run: (§1)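 Recombinant human PTP1B enzyme, fluorescein diphosphate (FDP) as substrate. Enzyme activity was followed by fluorescence measurement. IC50 values were obtained by direct regression curve analysis.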
# [2] = target: T2, M-phase inducer phosphatase 2 (Homo sapiens, UniProt P30305); assay: In vitro inhibitory activity against recombinant human Cdc25B using fluorescein diphosphate (FDP) as a substrate
# T2 sequence (P30305 whole entry): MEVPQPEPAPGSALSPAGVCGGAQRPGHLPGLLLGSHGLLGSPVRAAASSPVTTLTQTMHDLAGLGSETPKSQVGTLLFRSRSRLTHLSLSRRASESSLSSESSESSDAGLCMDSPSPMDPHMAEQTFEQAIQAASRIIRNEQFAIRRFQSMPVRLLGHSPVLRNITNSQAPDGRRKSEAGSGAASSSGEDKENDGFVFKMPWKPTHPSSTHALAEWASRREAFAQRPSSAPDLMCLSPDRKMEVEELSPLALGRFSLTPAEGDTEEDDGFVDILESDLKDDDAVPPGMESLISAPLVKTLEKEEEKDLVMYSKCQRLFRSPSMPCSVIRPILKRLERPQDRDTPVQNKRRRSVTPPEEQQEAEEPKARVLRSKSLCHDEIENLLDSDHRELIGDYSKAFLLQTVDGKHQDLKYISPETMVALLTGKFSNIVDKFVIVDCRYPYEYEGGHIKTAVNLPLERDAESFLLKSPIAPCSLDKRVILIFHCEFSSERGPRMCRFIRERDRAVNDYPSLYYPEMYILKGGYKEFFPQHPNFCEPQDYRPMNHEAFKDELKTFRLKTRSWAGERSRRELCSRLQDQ
# [3] = target: T3, Receptor-type tyrosine-protein phosphatase C (Homo sapiens, UniProt P08575); assay: In vitro inhibitory activity against recombinant human CD45 using fluorescein diphosphate (FDP) as a substrate
# T3 sequence (P08575 whole entry): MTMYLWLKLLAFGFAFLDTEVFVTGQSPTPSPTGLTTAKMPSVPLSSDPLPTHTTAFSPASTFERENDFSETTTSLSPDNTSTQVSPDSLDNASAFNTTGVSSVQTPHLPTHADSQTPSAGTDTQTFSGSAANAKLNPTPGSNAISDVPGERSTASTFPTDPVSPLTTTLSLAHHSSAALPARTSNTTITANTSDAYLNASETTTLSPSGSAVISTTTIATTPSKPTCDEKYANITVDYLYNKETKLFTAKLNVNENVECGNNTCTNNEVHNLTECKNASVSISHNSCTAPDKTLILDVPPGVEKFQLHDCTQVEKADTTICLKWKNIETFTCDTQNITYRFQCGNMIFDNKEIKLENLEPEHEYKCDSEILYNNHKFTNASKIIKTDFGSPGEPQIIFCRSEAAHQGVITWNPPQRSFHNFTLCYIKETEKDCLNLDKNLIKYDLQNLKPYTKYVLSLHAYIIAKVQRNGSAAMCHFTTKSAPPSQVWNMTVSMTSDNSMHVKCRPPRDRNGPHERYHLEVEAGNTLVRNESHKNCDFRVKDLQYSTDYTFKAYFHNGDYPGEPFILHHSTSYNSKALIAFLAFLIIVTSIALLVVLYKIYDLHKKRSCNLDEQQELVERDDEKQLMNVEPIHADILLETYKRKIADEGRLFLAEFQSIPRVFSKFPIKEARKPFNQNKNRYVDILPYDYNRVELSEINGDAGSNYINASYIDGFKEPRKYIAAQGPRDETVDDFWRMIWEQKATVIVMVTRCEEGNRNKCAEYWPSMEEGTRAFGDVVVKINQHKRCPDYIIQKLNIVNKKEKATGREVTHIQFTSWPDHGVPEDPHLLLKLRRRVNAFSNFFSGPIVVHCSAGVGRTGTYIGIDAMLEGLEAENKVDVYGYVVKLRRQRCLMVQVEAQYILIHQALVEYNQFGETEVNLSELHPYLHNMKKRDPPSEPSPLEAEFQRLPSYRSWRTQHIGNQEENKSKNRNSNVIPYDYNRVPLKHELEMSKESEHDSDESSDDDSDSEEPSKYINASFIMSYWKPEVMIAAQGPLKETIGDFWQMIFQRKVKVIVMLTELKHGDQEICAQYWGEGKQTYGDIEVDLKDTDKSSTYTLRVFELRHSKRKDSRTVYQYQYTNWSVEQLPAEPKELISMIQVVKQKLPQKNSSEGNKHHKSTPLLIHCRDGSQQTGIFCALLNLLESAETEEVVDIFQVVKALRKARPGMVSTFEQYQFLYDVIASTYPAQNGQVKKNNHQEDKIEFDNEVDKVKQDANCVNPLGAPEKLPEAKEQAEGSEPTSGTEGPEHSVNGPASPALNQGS
# [4] = In vitro inhibitory activity against recombinant […] Yop using fluorescein diphosphate (FDP) as a substrate
# [5] = In vitro inhibitory activity against recombinant human PPI using fluorescein diphosphate (FDP) as a substrate
# [6] = target: T1, Tyrosine-protein phosphatase non-receptor type 1; assay: In vitro inhibitory activity against recombinant human protein-tyrosine phosphatase 1B (PTP1B) using fluorescein diphosphate (FDP) as a substrate; Not active; how it was run: as §1
# [7] = target: Receptor-type tyrosine-protein phosphatase F (Homo sapiens, UniProt P10586); assay: In vitro inhibitory activity against recombinant human LAR using fluorescein diphosphate (FDP) as a substrate
# Chain of Receptor-type tyrosine-protein phosphatase F (P10586 whole entry): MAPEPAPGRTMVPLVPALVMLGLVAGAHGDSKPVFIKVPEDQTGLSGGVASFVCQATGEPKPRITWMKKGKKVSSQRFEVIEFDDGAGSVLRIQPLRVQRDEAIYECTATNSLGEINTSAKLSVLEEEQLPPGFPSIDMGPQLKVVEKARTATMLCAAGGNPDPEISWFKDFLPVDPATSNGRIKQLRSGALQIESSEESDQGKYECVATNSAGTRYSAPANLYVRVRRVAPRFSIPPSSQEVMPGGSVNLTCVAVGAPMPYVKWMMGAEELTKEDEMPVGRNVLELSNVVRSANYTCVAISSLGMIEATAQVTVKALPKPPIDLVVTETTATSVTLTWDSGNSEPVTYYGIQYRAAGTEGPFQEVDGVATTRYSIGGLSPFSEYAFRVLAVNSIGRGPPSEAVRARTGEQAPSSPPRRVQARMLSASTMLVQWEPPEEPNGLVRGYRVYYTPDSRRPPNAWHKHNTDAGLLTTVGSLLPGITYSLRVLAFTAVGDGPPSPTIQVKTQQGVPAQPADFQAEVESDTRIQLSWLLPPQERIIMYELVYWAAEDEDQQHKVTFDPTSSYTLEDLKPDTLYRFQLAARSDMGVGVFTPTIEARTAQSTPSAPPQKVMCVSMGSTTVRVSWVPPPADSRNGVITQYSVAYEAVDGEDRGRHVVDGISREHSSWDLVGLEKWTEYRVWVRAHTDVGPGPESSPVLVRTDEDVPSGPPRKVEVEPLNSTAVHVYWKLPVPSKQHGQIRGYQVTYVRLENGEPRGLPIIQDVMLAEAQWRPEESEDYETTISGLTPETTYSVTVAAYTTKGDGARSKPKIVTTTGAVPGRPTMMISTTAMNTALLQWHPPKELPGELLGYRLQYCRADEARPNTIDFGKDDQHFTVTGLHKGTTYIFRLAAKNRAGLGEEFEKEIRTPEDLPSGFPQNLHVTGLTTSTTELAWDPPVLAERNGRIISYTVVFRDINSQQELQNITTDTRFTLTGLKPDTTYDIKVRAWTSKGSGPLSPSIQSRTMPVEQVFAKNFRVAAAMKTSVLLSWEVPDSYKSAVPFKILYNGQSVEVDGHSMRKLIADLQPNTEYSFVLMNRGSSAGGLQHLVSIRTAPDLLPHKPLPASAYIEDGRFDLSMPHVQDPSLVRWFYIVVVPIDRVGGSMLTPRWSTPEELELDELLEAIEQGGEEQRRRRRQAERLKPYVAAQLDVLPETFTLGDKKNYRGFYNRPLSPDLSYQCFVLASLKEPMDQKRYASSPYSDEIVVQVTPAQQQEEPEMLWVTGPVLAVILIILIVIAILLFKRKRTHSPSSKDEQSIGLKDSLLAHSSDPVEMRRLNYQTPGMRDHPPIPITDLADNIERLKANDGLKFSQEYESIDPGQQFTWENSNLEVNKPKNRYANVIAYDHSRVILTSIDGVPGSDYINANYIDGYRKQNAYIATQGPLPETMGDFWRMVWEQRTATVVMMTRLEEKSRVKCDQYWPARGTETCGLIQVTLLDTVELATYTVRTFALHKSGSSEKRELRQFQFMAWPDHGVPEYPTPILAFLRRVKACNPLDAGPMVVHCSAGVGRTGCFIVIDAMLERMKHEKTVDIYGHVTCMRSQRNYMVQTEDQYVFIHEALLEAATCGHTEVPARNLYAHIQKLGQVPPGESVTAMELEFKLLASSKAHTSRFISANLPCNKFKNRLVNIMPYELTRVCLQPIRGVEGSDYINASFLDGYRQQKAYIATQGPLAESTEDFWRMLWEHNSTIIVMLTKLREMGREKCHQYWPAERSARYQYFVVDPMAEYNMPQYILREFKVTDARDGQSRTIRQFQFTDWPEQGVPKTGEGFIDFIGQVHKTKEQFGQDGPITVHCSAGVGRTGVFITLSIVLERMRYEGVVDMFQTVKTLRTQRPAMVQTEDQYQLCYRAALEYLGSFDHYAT
# [8] = target: T1, Tyrosine-protein phosphatase non-receptor type 1; assay: Inhibition of human Protein-tyrosine phosphatase 1B (PTP1B) using fluorescein diphosphate (FDP); how it was run: as §1
compound,measurement,setting,value
O=C1C=C(c2ccc(O)cc2)c2ccccc2C1=O,IC50,[1]; read-out: IC50,440 nM
O=C1C=C(c2ccccc2)c2ccccc2C1=O,IC50,[2],9520 nM
same,IC50,[1]; read-out: IC50,860 nM
same,IC50,[3],840 nM
same,IC50,[4],21.1 µM
same,IC50,[5],8.37 µM
CCCCC1=CC(=O)C(=O)c2ccccc21,IC50,[6],Not Active
CC(C)C1=CC(=O)C(=O)c2ccccc21,IC50,[1]; read-out: IC50,10100 nM
CCCCCCCCCCC1=CC(=O)C(=O)c2ccccc21,IC50,[6],Not Active
O=C1C=C(c2c[nH]c3cc(C(=O)O)ccc23)c2ccccc2C1=O,IC50,[1]; read-out: IC50,4560 nM
CCCCCOc1ccc2c(c1)C(c1ccccc1)=CC(=O)C2=O,IC50,[6],Not Active
CCCCCOc1ccc2c(c1)C(=O)C(=O)C=C2c1ccccc1,IC50,[1]; read-out: IC50,920 nM
COC(=O)c1ccc(C2=CC(=O)C(=O)c3ccccc32)cc1,IC50,[2],2130 nM
same,IC50,[1]; read-out: IC50,1540 nM
same,IC50,[3],1650 nM
same,IC50,[4],12 µM
O=C1C=C(C2CCCCC2)c2ccccc2C1=O,IC50,[2],3000 nM
same,IC50,[1]; read-out: IC50,320 nM
same,IC50,[3],3270 nM
same,IC50,[4],17.9 µM
same,IC50,[5],8.06 µM
same,IC50,[7],8.99 µM
CCCCCCC1=CC(=O)C(=O)c2ccccc21,IC50,[1]; read-out: IC50,3300 nM
CCOC(=O)CCC1=C(n2ccc3ccccc32)c2ccccc2C(=O)C1=O,IC50,[8],270 nM
O=C1C=C(c2ccccc2[N+](=O)[O-])c2ccccc2C1=O,IC50,[1]; read-out: IC50,1170 nM
O=C1C=C(Cc2ccccc2)c2ccccc2C1=O,IC50,[1]; read-out: IC50,1420 nM
CC(C)(C)OC(=O)COc1ccc(CC2=C(c3ccccc3)c3ccccc3C(=O)C2=O)cc1,IC50,[8],1480 nM
O=C1C=C(c2cc(Cl)ccc2Cl)c2ccccc2C1=O,IC50,[1]; read-out: IC50,5050 nM
O=C(Nc1cccc2c1C(=O)C(=O)C=C2c1ccccc1)OCc1ccccc1,IC50,[1]; read-out: IC50,1340 nM
CCCCCOC1=C(c2ccccc2)c2ccccc2C(=O)C1=O,IC50,[1]; read-out: IC50,2690 nM
O=C(Nc1ccc2c(c1)C(=O)C(=O)C=C2c1ccccc1)OCc1ccccc1,IC50,[1]; read-out: IC50,2250 nM
O=C1C=C(S(=O)(=O)O)c2ccccc2C1=O,IC50,[1]; read-out: IC50,5290 nM
"O=C1C=Cc2ccccc2C1=O [1,2-NAPHTHOQUINONE]",IC50,[8],24600 nM
O=C1C=C(N2CCCC2)c2ccccc2C1=O,IC50,[1],Not Active
COC(=O)C(Cc1ccccc1)Oc1ccc2c(c1)C(=O)C(=O)C=C2c1ccccc1 (centres undefined),IC50,[1]; read-out: IC50,2540 nM
CCN(CC)C(=O)CCC1=C(c2ccccc2)c2ccccc2C(=O)C1=O,IC50,[8],610 nM
O=C1C=C(c2c[nH]c3ccc(C(=O)O)cc23)c2ccccc2C1=O,IC50,[1]; read-out: IC50,3000 nM
CCOC(=O)CCC1=C(c2ccccc2)c2ccccc2C(=O)C1=O,IC50,[8],430 nM
CCOC(=O)COc1ccc(C2=CC(=O)C(=O)c3ccccc32)cc1,IC50,[1]; read-out: IC50,1070 nM
O=C(O)COc1ccc(CC2=C(n3ccc4ccccc43)c3ccccc3C(=O)C2=O)cc1,IC50,[8],1010 nM
O=C1C=C(c2ccc(-c3ccccc3)cc2)c2ccccc2C1=O,IC50,[1]; read-out: IC50,5400 nM
CC(C)(C)c1cc(C2=CC(=O)C(=O)c3ccccc32)cc(C(C)(C)C)c1O,IC50,[1]; read-out: IC50,5730 nM
COC1=CC(=O)C(=O)c2ccccc21,IC50,[1]; read-out: IC50,29100 nM
O=C1C=C(c2ccccc2O)c2ccccc2C1=O,IC50,[1]; read-out: IC50,1600 nM
COC(=O)CCc1ccc2c(c1)C(n1ccc3ccccc31)=CC(=O)C2=O,IC50,[8],920 nM
CCOC(=O)COc1ccccc1C1=CC(=O)C(=O)c2ccccc21,IC50,[1]; read-out: IC50,2150 nM
O=C1C=C(n2ccc3ccccc32)c2ccc(OC(Cc3ccccc3)C(=O)O)cc2C1=O (centres undefined),IC50,[1]; read-out: IC50,2070 nM
COC(=O)CCC1=C(c2ccccc2)c2cc(CCC(=O)OC)ccc2C(=O)C1=O,IC50,[8],680 nM
Cc1c(C2=CC(=O)C(=O)c3ccccc32)c2ccccc2n1C,IC50,[6],Not Active
COc1ccc(C2=CC(=O)C(=O)c3ccccc32)cc1,IC50,[1]; read-out: IC50,5240 nM
O=C1C=C(c2cc(F)ccc2F)c2ccccc2C1=O,IC50,[1]; read-out: IC50,500 nM
O=C1C=C(c2cccc3ccccc23)c2ccccc2C1=O,IC50,[1]; read-out: IC50,2150 nM
O=C1C=C(OCCCO)c2ccccc2C1=O,IC50,[1]; read-out: IC50,36500 nM
CCOC(=O)c1ccc(CCC2=C(c3ccccc3)c3ccccc3C(=O)C2=O)cc1,IC50,[8],1010 nM
CN(C1=CC(=O)C(=O)c2ccccc21)c1ccccc1,IC50,[1]; read-out: IC50,34900 nM
O=C1C=C(c2c[nH]c3ccccc23)c2ccccc2C1=O,IC50,[2],1950 nM
same,IC50,[1]; read-out: IC50,1130 nM
same,IC50,[3],3070 nM
same,IC50,[4],25.6 µM
same,IC50,[5],3.19 µM
same,IC50,[7],10.2 µM
O=C1C=C(C2CCCC2)c2ccccc2C1=O,IC50,[1]; read-out: IC50,4200 nM
"NC1=CC(=O)C(=O)c2ccccc21 [4-AMINO-[1,2]NAPHTHOQUINONE]",IC50,[1]; read-out: IC50,24600 nM
CCOC(=O)Nc1cccc2c1C(=O)C(=O)C=C2c1ccccc1,IC50,[1]; read-out: IC50,650 nM
COC(=O)CCC1=C(n2ccc3ccccc32)c2ccc(CCC(=O)OC)cc2C(=O)C1=O,IC50,[8],940 nM
COc1ccc2c(c1)C(=O)C(=O)C=C2c1ccccc1,IC50,[1]; read-out: IC50,2040 nM
O=C(O)COc1ccc(CC2=C(c3ccccc3)c3ccccc3C(=O)C2=O)cc1,IC50,[8],1540 nM
O=C1C=C(c2c(-c3ccccc3)[nH]c3ccccc23)c2ccccc2C1=O,IC50,[6],Not Active
COC(=O)CCc1ccc2c(c1)C(c1ccccc1)=CC(=O)C2=O,IC50,[8],330 nM
